# TRPML3 agonist: activates the human TRPML3 channel | Q8TDD5 | HEK293 TRPML3-YFP, Fluo-8 calcium fluorescence; 100% = the carbachol control signal | activation, % at 3 µM | 0.29% of 220,000 active | AID 1448;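 active = activation above its plate's cutoff, the mean activation of the plate's test wells plus 3 SD, cut at about 12% in these data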
# Target sequence (Q8TDD5 whole entry, looked up): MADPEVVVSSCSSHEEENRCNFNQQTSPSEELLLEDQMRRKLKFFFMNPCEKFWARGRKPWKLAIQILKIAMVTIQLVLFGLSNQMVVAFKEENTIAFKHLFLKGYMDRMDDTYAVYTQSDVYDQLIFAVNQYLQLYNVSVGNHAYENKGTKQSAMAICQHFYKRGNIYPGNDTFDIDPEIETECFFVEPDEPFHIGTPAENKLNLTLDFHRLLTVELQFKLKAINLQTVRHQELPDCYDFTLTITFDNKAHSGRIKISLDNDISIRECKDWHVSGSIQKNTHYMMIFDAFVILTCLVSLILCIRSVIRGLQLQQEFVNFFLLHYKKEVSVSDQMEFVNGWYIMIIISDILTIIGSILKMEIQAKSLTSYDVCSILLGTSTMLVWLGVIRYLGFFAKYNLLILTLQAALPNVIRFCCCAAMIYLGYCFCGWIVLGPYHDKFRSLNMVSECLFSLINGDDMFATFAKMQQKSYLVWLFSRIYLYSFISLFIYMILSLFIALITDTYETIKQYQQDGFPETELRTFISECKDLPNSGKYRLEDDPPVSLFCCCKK
#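 system = HEK293 cells stably carrying human TRPML3-YFP | doses = one concentration, 3 µM nominal, 0.3% DMSO | timing = dye loading 1 h 37 °C then 30 min ambient, 125 s read | detection = Fluo-8 calcium dye fluorescence, ex 470-495, em 515-575 nm | benchmarks = high control carbachol 87 µM, low control DMSO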
# OXTR agonist: agonists of human oxytocin receptor; CHO-OTR cells, Fluo-8 calcium fluorescence; normalized: DMSO 0%, oxytocin 100%; activation, % at 3 µM; 0.32% of 320,000 active; AID 2435;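 active = activation above the mean of all tested compounds plus 3 SD, cutoff set per screening run, cut at about 20% in these data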;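 note: peak over basal fluorescence ratio from a 100 s FLIPR kinetic read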
# V1R ag counter: counter-screen for oxytocin receptor agonists: human V1a receptor agonists. CHO-V1R cells, Fluo-8 calcium fluorescence, agonist mode; 0% DMSO, 100% 3 nM vasopressin. activation, % at 3 µM. 0.25% of 320,000 active. AID 2797;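 active = activation above the mean activation of all tested compounds plus 3 SD, per screening run, cut at about 20% in these data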;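 note: signal is peak over basal fluorescence ratio across a 100 second FLIPR read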
# TRPN1 ag: activates the zebrafish TRPN1 channel | HEK293 zebrafish TRPN1-YFP, Fluo-8 calcium fluorescence; 100% = response to 87 µM carbachol | 0.18% of 220,000 active | activation, % at 3 µM;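 active = activation above its plate's cutoff, the mean activation of test wells on that plate plus 3 SD, cut at about 19% in these data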
#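 Material: zebrafish TRPN1-YFP in HEK293 cells. Doses: one dose of 3 µM, 0.3% DMSO. Incubation: dye 1 h 37 °C plus 30 min RT. Measured by: intracellular calcium fluorescence with Fluo-8.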
# OXTR potentiator: potentiators of human oxytocin receptor | activation, % at 3 µM | CHO-OTR cells, Fluo-8 calcium fluorescence, potentiator mode; 0% = oxytocin EC15, 100% = EC100 | P30559 | 0.061% of 320,000 active | AID 2445;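 active = activation above that plate's cutoff, the mean activation of tested compounds plus 3 SD, cut at about 6.6% in these data, passing the limit was not always enough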
#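 Measured by – Fluo-8 calcium dye fluorescence · Test system – human OTR in CHO cells · Dosing – one concentration, 3.0 µM compound · Controls – EC15 oxytocin alone as 0%, 75 nM oxytocin as 100% · Evaluation – normalized max/min fluorescence ratio, % activation · Timing – 6 min pre-incubation, 100 s read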
# TRPN1 counter: zebrafish TRPN1 agonism as TRPML3 agonist counter-screen; activation, % at 3 µM; shares compounds with TRPML3 agonist; 10% of 310 active; HEK293 zebrafish TRPN1-YFP, Fluo-8 calcium fluorescence; scaled: carbachol wells 100%, DMSO wells 0%; AID 1525;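 active = mean activation over replicates above a set limit taken from the earlier TRPN1 channel primary screen, cut at about 19% in these data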
# TRPML3 confirm: confirmation of human TRPML3 channel agonists. shares compounds with TRPML3 agonist. HEK293 TRPML3-YFP, Fluo-8 calcium fluorescence; 100% set by carbachol, 0% by DMSO. activation, % at 3 µM. 80% of 310 active. AID 1526;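 active = activation above a set limit derived from the earlier primary screen, cut at about 12% in these data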
# Hits are given with their value; . = inactive; / = no result given. Compounds with a hit are over-represented: about 0.58% of the library has one in this group of screens.
SMILES,TRPML3 agonist,OXTR agonist,V1R ag counter,TRPN1 ag,OXTR potentiator,others
Cc1ccc(C2C(C#N)=C(N)SC(N)=C2C#N)cc1,.,/,/,.,/,
CCOc1cc(/C=C2\SC(=S)N(C(C(=O)O)c3ccccc3)C2=O)ccc1O (stereo unspecified),13.4,37.9,32.3,.,.,TRPN1 counter=33.3;TRPML3 confirm=15.2
COc1ccccc1NC(=O)CCCN1C(=O)C(c2ccccc2)Oc2cccnc21 (stereo unspecified),/,.,.,/,.,
Cc1ccc(S(=O)(=O)N2CCC(C)CC2)cc1[N+](=O)[O-],92.8,/,/,.,/,TRPN1 counter=.;TRPML3 confirm=86.9
O=C(C[C@H]1C/C=C\CC[C@H](Cc2ccc(F)cc2)C(=O)O[C@@H](c2ccccc2)CNC1=O)N[C@H](CO)Cc1ccccc1,/,33,52,/,.,
CCn1c(SCC(=O)NC2CCCCC2)nnc1C(C)NC(=O)c1ccccc1F (stereo unspecified),/,.,.,/,.,
O=C(CN1CCN(S(=O)(=O)c2ccc(F)cc2)CC1)Nc1ccc(Cl)c(C(F)(F)F)c1,15.1,.,.,.,.,TRPN1 counter=.;TRPML3 confirm=42.7
COc1ccc(C(=O)N/N=C/c2sc3ccccc3c2O)cc1,.,.,.,.,.,
Cc1ccccc1C(=O)NNC(=S)NC(=O)c1cccs1,/,36,65,/,.,
Cc1cc(C)n(-c2nc(C)nc(NCc3ccccc3)n2)n1,24.6,.,.,.,.,TRPN1 counter=.;TRPML3 confirm=23.0
Cc1ccc(O)c(NC(=S)NC(=O)Cc2ccc(Cl)cc2)c1,/,73,79,/,.,
O=C(Nc1ccccc1)c1ccc(S(=O)(=O)N2CCCCC2)cc1,.,.,.,.,.,
C#CCOCCOCCOCCNc1nc(N2CCN(C(=O)CCCCCCCCCCNC(=O)[C@H](CCCCN)n3cc(C)nn3)CC2)nc(N2CCN(C(=O)CCCCCCCCCCNC(=O)[C@H](CCCCN)n3cc(CCCC(=O)O)nn3)CC2)n1,/,.,.,/,.,
CCCNS(=O)(=O)c1ccc(OCC(=O)Nc2ccc3c(c2)OCCO3)c(C)c1,/,.,.,/,.,
O=C(c1cn(-c2ccccc2)nc1-c1cccnc1)N1CCN(S(=O)(=O)c2cccc(F)c2)CC1,/,.,.,/,.,
COc1ccc(CCNC(=O)Cn2cnc3sc(C)c(-c4ccc(F)cc4)c3c2=O)cc1OC,.,20,23,.,.,
COc1ccc(C2NC(=O)c3ccccc3O2)cc1 (stereo unspecified),/,.,.,/,.,
CCOc1cc(S(=O)(=O)N2CCCCCC2)ccc1F,15.2,.,.,.,.,TRPN1 counter=.;TRPML3 confirm=22.1
COc1ccc(NC(=O)CSc2ccc3c4c(cccc24)C(=O)c2ccccc2-3)cc1,.,.,.,.,.,
O=S(=O)(c1ccc2ccccc2c1)N1CCCCCC1,81,.,.,.,.,TRPN1 counter=.;TRPML3 confirm=62
O=C(Nc1ccc(C(=O)N2CCCCC2)cc1)c1ccccc1Br,/,.,.,/,.,
O=c1c2cc(NC(=S)NCCN3CCCCCC3)ccc2nc2n1CCCCC2,.,.,.,.,.,
O=C(Nc1ccn(-c2ccccc2)n1)c1ccc(S(=O)(=O)N2CCCCCC2)cc1,53.4,.,.,.,.,TRPN1 counter=.;TRPML3 confirm=60.6
O=S(=O)([O-])CCC[n+]1c(/C=C\Nc2ccccc2)oc2ccc(-c3ccccc3)cc21,25,/,/,119,/,
COc1ccc(NS(=O)(=O)c2ccc(C)c(C(=O)NCCCN3CCCC3=O)c2)cc1,/,.,.,/,.,
SMILES,TRPML3 agonist,OXTR agonist,V1R ag counter,TRPN1 ag,OXTR potentiator,others
COc1cc(C)nc(N(C)S(=O)(=O)c2ccccc2Cl)n1,28.0,.,.,.,.,TRPN1 counter=.;TRPML3 confirm=66.6
OCc1ccccc1SSc1ccccc1CO,/,.,.,/,.,
O=C(NC(=O)c1ccccc1O)c1ccc(C(F)(F)F)cc1,.,.,.,.,.,
COc1cc(S(=O)(=O)N2CCN(C)CC2)ccc1Cl,.,.,.,.,.,
O=C(CSCc1cc(=O)n2nc(C3CC3)sc2n1)Nc1ccc(F)cc1,/,.,.,/,.,
CCC(Oc1cc(Cl)ccc1Cl)C(=O)NN1C(=O)C2C3CCC(C3=C(C)C)C2C1=O (stereo unspecified),33.6,.,.,.,.,TRPN1 counter=.;TRPML3 confirm=73.0
C#CCOCCOCCOCCNc1nc(N2CCN(C(=O)CCCCCCCCCCNC(=O)[C@@H](CCC(=O)O)n3cc(CCCCCN)nn3)CC2)nc(N2CCN(C(=O)CCCCCCCCCCNC(=O)[C@H]([C@@H](C)CC)n3cc(CCCCCN)nn3)CC2)n1,/,.,.,/,.,
Cc1ccc(S(=O)(=O)N2CC3CCCC2C3)cc1 (stereo unspecified),33.2,.,.,.,.,TRPN1 counter=.;TRPML3 confirm=38.9
Cc1ccc(S(=O)(=O)c2nnn3c2nc(NCCCN2CCCC2=O)c2ccccc23)cc1C,/,.,.,/,.,
CC1=C(C)/C(=N\OS(=O)(=O)c2ccc(C)cc2)C=CC1=O,13.9,.,.,.,.,TRPN1 counter=.;TRPML3 confirm=14.3
CC1CCN(S(=O)(=O)c2ccc(C(=O)N3CCOCC3)cc2)CC1,/,.,.,/,.,
C=CCOC(=O)C1=C[C@H](c2ccc(C(F)(F)F)cc2)[C@@H](CCCO)[C@H](OCC)O1,.,.,.,.,.,
COc1ccc(S(=O)(=O)N2CCCCCC2)cc1N(C)S(=O)(=O)c1ccc(C)cc1,55.4,.,.,.,.,TRPN1 counter=.;TRPML3 confirm=48.8
COc1ccc(C(=O)Nc2ccccc2C(=O)NCC2CCCO2)cc1 (stereo unspecified),/,.,.,/,.,
O=C(/C=C/c1ccccc1)NC(=S)Nc1ncccn1,.,.,.,.,.,
COc1ccc2c(c1)C(C)=CC(C)(C)N2C(=O)CSc1nnc(-c2ccc(C)cc2)o1,37,.,.,.,.,TRPN1 counter=.;TRPML3 confirm=48
